Measurements from ChEMBL document CHEMBL4715736, “Identification of anticancer agents based on the thieno[2,3-b]pyridine and 1H-pyrazole molecular scaffolds” (2016).

Legend:
Assay type in all cases: functional
[1] = tested on: OVCAR-8; test: Growth inhibition of human OVCAR-8 cells assessed as cell growth at 0.1 uM incubated for 48 hrs by sulforhodamine B assay relative to control; conditions: read-out: Activity
[2] = tested on: Hs-578T; test: Growth inhibition of human Hs-578T cells assessed as cell growth at 0.1 uM incubated for 48 hrs by sulforhodamine B assay relative to control; conditions: read-out: Activity
[3] = tested on: TK-10; test: Growth inhibition of human TK-10 cells assessed as cell growth at 100 uM incubated for 48 hrs by sulforhodamine B assay relative to control; conditions: read-out: Activity
[4] = tested on: MOLT-4; test: Growth inhibition of human MOLT-4 cells assessed as cell growth at 0.1 uM incubated for 48 hrs by sulforhodamine B assay relative to control; conditions: read-out: Activity
[5] = tested on: COLO 205; test: Growth inhibition of human COLO 205 cells assessed as cell growth at 1 uM incubated for 48 hrs by sulforhodamine B assay relative to control; conditions: read-out: Activity
Method in brief: (§1)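 NCI Developmental Therapeutics Program NCI60 panel. Compounds that were active in the 10 µM one-dose screen went on to dose–response testing. Growth at each concentration is expressed relative to untreated control (100%). GI50 (concentration giving 50% of maximal inhibition of proliferation) and TGI (concentration giving total growth inhibition) were derived from the curves.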

[6] = tested on: A498; test: Growth inhibition of human A498 cells assessed as cell growth at 0.01 uM incubated for 48 hrs by sulforhodamine B assay relative to control; conditions: read-out: Activity; method in brief: as §1
[7] = tested on: SF-539; test: Growth inhibition of human SF-539 cells assessed as cell growth at 100 uM incubated for 48 hrs by sulforhodamine B assay relative to control; conditions: read-out: Activity
[8] = tested on: SF-539; test: Growth inhibition of human SF-539 cells incubated for 48 hrs by sulforhodamine B assay; conditions: for CC50: read-out: LC50 (the source's name)
Method in brief: (§2)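 NCI DTP 60-line human tumour panel. Dose-response curves were run only for ligands active in the initial 10 µM screen. GI50 (concentration giving 50% of maximal inhibition of proliferation) and TGI (concentration giving total growth inhibition) were derived from these curves.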

[9] = tested on: NCI-H322M; test: Growth inhibition of human NCI-H322M cells assessed as cell growth at 1 uM incubated for 48 hrs by sulforhodamine B assay relative to control; conditions: read-out: Activity
[10] = tested on: A498; test: Growth inhibition of human A498 cells incubated for 48 hrs by sulforhodamine B assay; conditions: for CC50: read-out: LC50 (the source's name); method in brief: as §1
[11] = tested on: SK-MEL-2; test: Growth inhibition of human SK-MEL-2 cells assessed as cell growth at 0.1 uM incubated for 48 hrs by sulforhodamine B assay relative to control; conditions: read-out: Activity
[12] = tested on: T47D; test: Growth inhibition of human T47D cells assessed as cell growth at 0.1 uM incubated for 48 hrs by sulforhodamine B assay relative to control; conditions: read-out: Activity
[13] = tested on: PC-3; test: Growth inhibition of human PC-3 cells assessed as cell growth at 0.1 uM incubated for 48 hrs by sulforhodamine B assay relative to control; conditions: read-out: Activity
[14] = tested on: NCI-H522; test: Growth inhibition of human NCI-H522 cells assessed as cell growth at 1 uM incubated for 48 hrs by sulforhodamine B assay relative to control; conditions: read-out: Activity
[15] = tested on: MDA-MB-468; test: Growth inhibition of human MDA-MB-468 cells assessed as cell growth at 0.01 uM incubated for 48 hrs by sulforhodamine B assay relative to control; conditions: read-out: Activity
[16] = tested on: MCF7; test: Growth inhibition of human MCF7 cells incubated for 48 hrs by sulforhodamine B assay; conditions: for CC50: read-out: LC50 (the source's name)
Method in brief: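 NCI60 panel at the NCI Developmental Therapeutics Program. Only compounds active in the 10 µM screen went to dose-response testing. GI50, the concentration giving 50% of maximal inhibition of proliferation, and TGI, the concentration giving total growth inhibition, were derived from the dose-response curves.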

[17] = tested on: SF-295; test: Growth inhibition of human SF-295 cells incubated for 48 hrs by sulforhodamine B assay; method in brief: as §2
[18] = tested on: M14; test: Growth inhibition of human M14 cells assessed as cell growth at 0.1 uM incubated for 48 hrs by sulforhodamine B assay relative to control; conditions: read-out: Activity
[19] = tested on: SK-OV-3; test: Growth inhibition of human SK-OV-3 cells assessed as cell growth at 0.01 uM incubated for 48 hrs by sulforhodamine B assay relative to control; conditions: read-out: Activity
[20] = tested on: UACC-257; test: Growth inhibition of human UACC-257 cells assessed as cell growth at 0.01 uM incubated for 48 hrs by sulforhodamine B assay relative to control; conditions: read-out: Activity
[21] = tested on: MCF7; test: Growth inhibition of human MCF7 cells assessed as cell growth at 1 uM incubated for 48 hrs by sulforhodamine B assay relative to control; conditions: read-out: Activity
[22] = tested on: U-251; test: Growth inhibition of human U-251 cells assessed as cell growth at 100 uM incubated for 48 hrs by sulforhodamine B assay relative to control; conditions: read-out: Activity
[23] = tested on: RXF 393; test: Growth inhibition of human RXF 393 cells assessed as cell growth at 0.1 uM incubated for 48 hrs by sulforhodamine B assay relative to control; conditions: read-out: Activity
[24] = tested on: HCC 2998; test: Growth inhibition of human HCC 2998 cells assessed as cell growth at 100 uM incubated for 48 hrs by sulforhodamine B assay relative to control; conditions: read-out: Activity; method in brief: as §1
[25] = tested on: NCI-H460; test: Growth inhibition of human NCI-H460 cells assessed as cell growth at 1 uM incubated for 48 hrs by sulforhodamine B assay relative to control; conditions: read-out: Activity
[26] = tested on: UO-31; test: Growth inhibition of human UO-31 cells assessed as cell growth at 0.01 uM incubated for 48 hrs by sulforhodamine B assay relative to control; conditions: read-out: Activity
[27] = tested on: SK-MEL-2; test: Growth inhibition of human SK-MEL-2 cells assessed as cell growth at 0.01 uM incubated for 48 hrs by sulforhodamine B assay relative to control; conditions: read-out: Activity
[28] = tested on: NCI-H322M; test: Growth inhibition of human NCI-H322M cells assessed as cell growth at 100 uM incubated for 48 hrs by sulforhodamine B assay relative to control; conditions: read-out: Activity
[29] = tested on: RXF 393; test: Growth inhibition of human RXF 393 cells assessed as cell growth at 0.01 uM incubated for 48 hrs by sulforhodamine B assay relative to control; conditions: read-out: Activity
[30] = tested on: LOX IMVI; test: Growth inhibition of human LOX IMVI cells assessed as cell growth at 0.1 uM incubated for 48 hrs by sulforhodamine B assay relative to control; conditions: read-out: Activity
[31] = tested on: A549; test: Growth inhibition of human A549/ATCC cells assessed as cell growth at 0.01 uM incubated for 48 hrs by sulforhodamine B assay relative to control; conditions: read-out: Activity; method in brief: as §1
[32] = tested on: MDA-MB-435; test: Growth inhibition of human MDA-MB-435 cells assessed as cell growth at 100 uM incubated for 48 hrs by sulforhodamine B assay relative to control; conditions: read-out: Activity
[33] = tested on: SW-620; test: Growth inhibition of human SW-620 cells incubated for 48 hrs by sulforhodamine B assay; method in brief: as §2
[34] = tested on: RPMI-8226; test: Growth inhibition of human RPMI-8226 cells assessed as cell growth at 0.01 uM incubated for 48 hrs by sulforhodamine B assay relative to control; conditions: read-out: Activity
[35] = tested on: HOP-62; test: Growth inhibition of human HOP-62 cells assessed as cell growth at 1 uM incubated for 48 hrs by sulforhodamine B assay relative to control; conditions: read-out: Activity

In the case of `CN1CCc2nc3sc(C(N)=O)c(N)c3c(-c3cccs3)c2C1`, the growth at 0.1 µM [1] is reported as 96%, the growth at 0.1 µM [2] is reported as 92% and the growth at 100 µM [3] is reported as -6%. For the same compound, the growth at 0.1 µM [4] was 91%, the growth at 1 µM [5] was 69% and the growth at 0.01 µM [6] was 97%. For the same compound, the growth at 100 µM [7] was -39%, the GI50 [8] was 2.35 µM and the TGI [8] was 6.79 µM. For the same compound, the CC50 [8] was over 100 µM, the growth at 1 µM [9] was 99% and the GI50 [10] was 2.58 µM. For the same compound, the TGI [10] was 7.27 µM, the CC50 [10] was over 100 µM and the growth at 0.1 µM [11] was 114%. The growth at 0.1 µM [12] was 94%, the growth at 0.1 µM [13] was 110% and the growth at 1 µM [14] was 86%. It also gave a growth at 0.01 µM [15] of 86%, a GI50 [16] of 4.1 µM and a TGI [16] of over 100 µM. For the same compound, the CC50 [16] was over 100 µM, the GI50 [17] was 3.61 µM and the LC50 (concentration killing 50% of cells) [17] was over 100 µM. It also gave a TGI [17] of over 100 µM, a growth at 0.1 µM [18] of 111% and a growth at 0.01 µM [19] of 93%. For the same compound, the growth at 0.01 µM [20] was 97%, the growth at 1 µM [21] was 111% and the growth at 100 µM [22] was 7%. It also gave a growth at 0.1 µM [23] of 85%, a growth at 100 µM [24] of -29% and a growth at 1 µM [25] of 108%. The growth at 0.01 µM [26] was 97%, the growth at 0.01 µM [27] was 107% and the growth at 100 µM [28] was -1%. For the same compound, the growth at 0.01 µM [29] was 97%, the growth at 0.1 µM [30] was 83% and the growth at 0.01 µM [31] was 99%. It also gave a growth at 100 µM [32] of 3%, a GI50 [33] of 4.02 µM and an LC50 (concentration killing 50% of cells) [33] of over 100 µM. For the same compound, the TGI [33] was over 100 µM, the growth at 0.01 µM [34] was 108% and the growth at 1 µM [35] was 102%.

`Cc1cccc(NC(=O)c2sc3nc4c(cc3c2N)C(=O)CCC4)c1` gave a growth at 0.1 µM [1] of 98%, a growth at 0.1 µM [2] of 76% and a growth at 100 µM [3] of -23%. It also gave a growth at 0.1 µM [4] of 95%, a growth at 1 µM [5] of -17% and a growth at 0.01 µM [6] of 68%. The growth at 100 µM [7] was -25%, the GI50 [8] was 0.167 µM and the TGI [8] was 0.462 µM. The CC50 [8] was at least 100 µM, the growth at 1 µM [9] was 48% and the GI50 [10] was 0.139 µM. The TGI [10] was 0.701 µM, the CC50 [10] was over 100 µM and the growth at 0.1 µM [11] was 70%. The growth at 0.1 µM [12] was 78%, the growth at 0.1 µM [13] was 80% and the growth at 1 µM [14] was -35%. The growth at 0.01 µM [15] was 93%, the GI50 [16] was 0.145 µM and the TGI [16] was over 100 µM. The CC50 [16] was over 100 µM, the GI50 [17] was 0.175 µM and the LC50 (concentration killing 50% of cells) [17] was over 100 µM. It also gave a TGI [17] of at least 100 µM, a growth at 0.1 µM [18] of 60% and a growth at 0.01 µM [19] of 90%. The growth at 0.01 µM [20] was 82%, the growth at 1 µM [21] was 18% and the growth at 100 µM [22] was -43%. The growth at 0.1 µM [23] was 69%, the growth at 100 µM [24] was -23% and the growth at 1 µM [25] was 8%. It also gave a growth at 0.01 µM [26] of 88%, a growth at 0.01 µM [27] of 101% and a growth at 100 µM [28] of -22%. For the same compound, the growth at 0.01 µM [29] was 97%, the growth at 0.1 µM [30] was 91% and the growth at 0.01 µM [31] was 92%. For the same compound, the growth at 100 µM [32] was -64%, the GI50 [33] was 0.193 µM and the LC50 (concentration killing 50% of cells) [33] was over 100 µM. For the same compound, the TGI [33] was at least 100 µM, the growth at 0.01 µM [34] was 99% and the growth at 1 µM [35] was 30%.
